Screens (PubChem BioAssay)
Only some compounds are listed: those with a hit (about 2.1% of all), similar ones and a draw of the others.
IEC-6 tox = counter-screen for KLF5 inhibitors: cytotoxicity in IEC-6 cells. IEC-6 cytotoxicity, luminescence viability. inhibition, % at 5 µM. 290,000 tested, 0.78% active. AID 1825;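 note: 0% = plate median of test compound wells and 100% = cytotoxic reference compound wells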
bCat nuc transl = modulators of beta-catenin nuclear translocation; HeLa beta-catenin nuclear translocation, immunofluorescence imaging; nuclear translocation activity, % at 5 µM; 190,000 tested, 0.3% active;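 active = nuclear translocation activity above 50% at 5 µM, with a well cell count of 50 or more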;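 note: per-cell ratio of nuclear to cytoplasmic median beta-catenin stain intensity; plate controls were DMSO negative control for no effect and GSK-3 inhibitor IX positive control for full effect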
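Signal – beta-catenin immunofluorescence imaging with DAPI · Test system – human HeLa cell line · Dosing – 5 µM primary single dose, 0.1% DMSO, 0.02–20 µM confirmation series · Measure – % activation, nuclear-to-cytoplasmic median beta-catenin signal ratio per cell · Incubation – 24 h compound exposure at 37°C, 5% CO2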
KLF5 inhibitor = suppresses KLF5 promoter-driven expression; inhibition, % at 5 µM; AID 1700; DLD-1 KLF5 promoter-luciferase reporter, luminescence; 290,000 tested, 0.23% active;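 active = inhibition above a per-plate limit of that plate's mean compound inhibition plus 3 SD, cut at about 60% in these data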;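 note: 0% = DMSO wells and 100% = LY294002 at 200 µM; higher means less KLF5 promoter-driven luciferase light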
MT stabilizer = microtubule stabilization, imaging screen; HeLa tubulin immunostaining HCS, 24 h; share of cells brighter than vehicle mean+2SD; % tubulin-high responders, % at 10 µM; 200,000 tested, 0.83% active;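 active = plate Z-score above 3 for both tubulin-high and condensed-nucleus cell shares, with cell loss under 80%, at 10 µM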;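 note: anti alpha tubulin signal scored within the nucleus-defined area of each cell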
BaF3 parental = reduces parental Ba/F3 cell viability, JAK2V617F counter-screen. inhibition, % at 5.6 µM. 220,000 tested, 1.1% active. CellTiter-Glo ATP luminescence;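 active = inhibition above a per-campaign cutoff, the mean inhibition of all tested compounds plus 3 SD, cut at about 27% in these data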;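 note: 0% = DMSO wells and 100% = JAK Inhibitor I control wells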
Ba/F3 V617F tox = lowers viability of Ba/F3 cells expressing EpoR and JAK2V617F; AID 1446; inhibition, % at 5.6 µM; 220,000 tested, 1.1% active; ATP luminescence;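 active = inhibition above the campaign mean plus 3 SD over all tested compounds, cut at about 24% in these data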;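 note: cytokine-independent growth of Ba/F3 cells driven by EpoR plus mutant JAK2; 0% = DMSO-treated cells and 100% = JAK inhibitor I control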
IEC-6 tox confirm = IEC-6 cytotoxicity, confirmation assay; shares compounds with IEC-6 tox; IEC-6 rat intestinal epithelial viability, luminescence; inhibition, % at 5 µM; 1,900 tested, 63% active; AID 1907;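 note: 0% = vehicle and 100% = reference cytotoxic drug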
Starred values were filed as active, the others as inactive; nt = not tested or not shown. Cut-off read from the data, not from the text of the source, unless noted: active = inhibition above about 22%; inactive = the rest.

SMILES	IEC-6 tox	bCat nuc transl	KLF5 inhibitor	MT stabilizer	BaF3 parental	Ba/F3 V617F tox	IEC-6 tox confirm
COc1ccc(/C=N/NC(=O)c2cccc(NC(=O)c3ccccc3Cl)c2)cc1	72*	nt	45	nt	nt	nt	50*
Cc1ccc(-c2nc3ncccc3o2)cc1NC(=O)c1ccc([N+](=O)[O-])o1	98*	nt	-7	nt	nt	nt	20
CCOc1ccc(-n2c(-c3ccc(Br)cc3)c[n+]3c2CCCCC3)cc1	29*	0	21	3	79*	96*	21
CC(C)C(=O)Nc1ccc(-c2nc3ncccc3o2)cc1	9	nt	-53	nt	nt	nt	nt
Oc1ccc(CCNc2ncnc3ccc(Cl)cc23)cc1	23*	nt	42	nt	nt	nt	10
Cc1cc(C)cc(NC(=O)CN(c2ccc(F)cc2)S(C)(=O)=O)c1	-1	1	3	1	6	1	nt
Cc1ccc(Cl)c(OC(=O)c2nn(C(C)C)c(=O)c3ccccc23)c1	7	0	-17	4	3	4	nt
COc1ccc(-n2c(=O)c3c(C)c(C)sc3n(Cc3ccc(F)cc3)c2=O)c(OC)c1	4	-1	16	2	-3	-3	nt
Nc1c(C(=O)Nc2ccc(S(=O)(=O)N3CCCC3)cc2)sc2nc3ccc(OC(F)(F)F)cc3cc12	-2	0	12	8	7	-3	nt
S=c1[nH]nc(-c2ccc(Cl)cc2)n1/N=C/c1ccco1	1	1	-22	nt	0	0	nt
Cc1ccc(/C=N/NC(=O)c2ccc3ccccc3c2)s1	82*	nt	48	nt	nt	nt	50*
COc1ccc(C2NC(=O)NC(C)=C2[N+](=O)[O-])cc1 (centres undefined)	-6	nt	-21	nt	nt	nt	nt
Cc1cc(-c2ccc(C(C)C)c(S(=O)(=O)N3CCN(c4ccccn4)CC3)c2)on1	23*	nt	15	nt	nt	nt	12
O=C1CC(=O)N(CCNc2ncc(C(F)(F)F)cc2Cl)C(=O)N1	-2	0	-11	2	1	0	nt
C/C(=N\Nc1nc(C)cc(-c2ccccc2)n1)c1ccccc1	26*	nt	-29	nt	nt	nt	8
Cc1cc(NC(=O)c2ccccc2)c(Cl)cc1N	-4	-1	-4	nt	-3	-4	nt
N#CC1=C(N)Oc2cc(N)ccc2C1c1cc(Br)cs1 (centres undefined)	24*	nt	1	nt	nt	nt	10
CCOc1ccc(C)cc1S(=O)(=O)n1cnc2ccccc21	51*	nt	56	nt	nt	nt	29*
C/C(=N\Nc1ncnc2sc(C)c(C)c12)c1ccccn1	91*	nt	24	nt	nt	nt	94*
C=CCn1c(=O)c(C(=O)NC2CC2)c(O)c2cc(OC)c(OC)cc21	6	nt	11	nt	nt	nt	nt
COc1cccc(N=Nc2ccc3cccnc3c2O)c1	30*	nt	61	nt	nt	nt	56*
COc1ccccc1/C=N/NC(=O)c1c(-c2ccccc2)noc1C	-1	nt	-7	nt	nt	nt	nt
O=C(CSc1nc2ccccc2c(=O)n1Cc1ccccc1)Nc1ccc(Br)cc1C(=O)O	34*	nt	8	nt	nt	nt	20
Cc1cccc(/C=N/Nc2cc(N3CCOCC3)nc(N3CCOCC3)n2)c1	24*	-1	-16	6	19	12	94*
O=C(O)c1ccc(N/N=C/c2cccc(C(F)(F)F)c2)cc1	32*	nt	-138	nt	nt	nt	37*
SMILES	IEC-6 tox	bCat nuc transl	KLF5 inhibitor	MT stabilizer	BaF3 parental	Ba/F3 V617F tox	IEC-6 tox confirm
O=C(N/N=C/c1cccc(Oc2ccccc2)c1)c1cccc(Br)c1	2	0	9	2	1	-3	nt
O=c1c(Cl)c(Cl)cnn1Cc1nnc(-c2ccccc2Br)o1	30*	-2	-11	3	-1	16	22
NC(=O)c1ncn([C@@H]2O[C@H](CO)[C@@H](O)[C@H]2O)n1	13	nt	-23	3	9	5	nt
Cc1ccc(C)c(C(=O)CSc2nc3ccccc3c(=O)[nH]2)c1	44*	2	3	4	8	0	48*
O=C(NCCOc1ccccc1F)c1cc([N+](=O)[O-])ccc1N1CCOCC1	49*	nt	43	nt	nt	nt	41*
Nc1cc2nn(-c3ccccc3)nc2cc1Cl	102*	1	-92	5	0	-1	46*
C[C@]12CC[C@@H]3c4ccc(OC(=O)c5ccccc5)cc4CC[C@H]3[C@@H]1CC[C@@H]2O	2	-1	-1	9	4	3	nt
